Molecular target: human serum albumin (HSA) (Homo sapiens, UniProt P02768)
Test: Isothermal titration calorimetry with HSA
Assay type: binding
In short: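 HSA (60 μM) in the sample cell, titrated with test compound from the syringe. All solutions were in 5% DMSO in 20 mM phosphate buffer, pH 7.4, with the same solution in the reference cell. Concentrations were set by A280. The run was 19 injections (0.4 μl, then 18 × 2 μl) at 150 s intervals, stirring at 750 rpm. Ligand-into-buffer dilution heats were subtracted. Ka, n, ΔH and ΔS were fitted; ΔG was calculated from them.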

Sequence of human serum albumin (HSA) (P02768 25-609): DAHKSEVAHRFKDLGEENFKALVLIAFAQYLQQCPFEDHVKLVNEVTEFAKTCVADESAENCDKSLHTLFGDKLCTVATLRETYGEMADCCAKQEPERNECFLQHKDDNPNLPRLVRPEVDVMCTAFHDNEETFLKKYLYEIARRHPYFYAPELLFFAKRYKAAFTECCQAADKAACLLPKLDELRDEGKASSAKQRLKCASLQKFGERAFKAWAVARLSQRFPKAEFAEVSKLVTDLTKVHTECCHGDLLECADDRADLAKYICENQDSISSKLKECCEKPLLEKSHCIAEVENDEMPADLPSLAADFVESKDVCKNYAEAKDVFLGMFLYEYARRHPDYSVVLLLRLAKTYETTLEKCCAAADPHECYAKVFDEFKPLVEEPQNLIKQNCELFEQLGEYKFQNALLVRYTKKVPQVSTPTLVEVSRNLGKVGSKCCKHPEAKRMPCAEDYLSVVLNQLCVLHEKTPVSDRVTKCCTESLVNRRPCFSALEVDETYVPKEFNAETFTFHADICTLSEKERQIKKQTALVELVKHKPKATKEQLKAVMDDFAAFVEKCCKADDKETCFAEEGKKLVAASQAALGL

**Q.** `Cc1ccnc2c1NC(=O)c1cccnc1N2C1CC1` [nevirapine] was tested. Which “Enthalpy (ΔHm), ITC” value (298 K, HSA) did it give?
**A.** -2.53 kcal/mol

**Q.** And the “Gibbs free energy (ΔGm), ITC” value (298 K, HSA)?
**A.** -6.84 kcal/mol

**Q.** And the “Stoichiometry (n), ITC” value (298 K, HSA)?
**A.** 0.9

**Q.** What about the “Entropy (ΔS) of binding to HSA” value (calculated from ITC results) of the same compound?
**A.** +60.4 J K^−1 mol^−1

Reference: publication PMC12376879 (RSC Advances, 2025)
